Measurements taken from ChEMBL document CHEMBL5303300, “EUbOPEN Chemogenomics Library - Multiplex” (2023).
Several values for one entry are separate records, joined by “and”; a condition that tells them apart may be missing. Equal values may be shown once.

Tested on: Fibroblast
Assay: Multiplex assay against human fibroblast
Assay type: toxicity, cell-based
Details: number of replicates 2
In short: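 Live cells carried four stains from seeding: Hoechst33342, BioTracker Green Microtubule Cytoskeleton Dye, MitoTracker Red and Annexin V Alexa Fluor 680. They were imaged on a CQ1 microscope at 37°C and 5% CO2 after compound addition. Using CellPathfinder machine-learning gating, cells were split into Hoechst high-intensity objects or normal cells, normal cells into healthy, pyknosed or fragmented nuclei, and pyknosed cells into mitotic or apoptotic; tubulin, mitochondrial-mass and membrane-permeability phenotypes are per cents of healthy-nucleus cells.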

[1] = 12 h, 1 µM, compound concentration 1 uM
[2] = 12 h, 10 µM, compound concentration 10 uM
[3] = 24 h, 1 µM, compound concentration 1 uM
[4] = 24 h, 10 µM, compound concentration 10 uM
[5] = 48 h, 1 µM, compound concentration 1 uM
[6] = 48 h, 10 µM, compound concentration 10 uM

Compound: CC(C)N(CCCCOCC(=O)NS(C)(=O)=O)c1cnc(-c2ccccc2)c(-c2ccccc2)n1 [SELEXIPAG]
- Population Apoptotic (%) [1]: 54% and 38%
- Population Fragmented Nuclei (%) [1]: 4% and 10%
- Population Healthy Nuclei (%) [1]: 77% and 72%
- Population Hoechst High Intensity Objects (%) [1]: 0%
- Population Membrane Permeable-Phenotype (%) [1]: 4%
- Population Mitochondria Different-Phenotype (%) [1]: 2% and 0%
- Population Mitotic Cells (%) [1]: 45% and 61%
- Population Normal (%) [1]: 100%
- Population Pyknosed Nuclei (%) [1]: 18% and 16%
- Population Tubulin-Different-Phenotype (%) [1]: 10% and 11%
- Total Cell Count [1]: 168 and 186
- Population Apoptotic (%) [2]: 56% and 54%
- Population Fragmented Nuclei (%) [2]: 7% and 14%
- Population Healthy Nuclei (%) [2]: 61% and 63%
- Population Hoechst High Intensity Objects (%) [2]: 0%
- Population Membrane Permeable-Phenotype (%) [2]: 0% and 6%
- Population Mitochondria Different-Phenotype (%) [2]: 1%
- Population Mitotic Cells (%) [2]: 43% and 45%
- Population Normal (%) [2]: 100% and 99%
- Population Pyknosed Nuclei (%) [2]: 31% and 21%
- Population Tubulin-Different-Phenotype (%) [2]: 2% and 10%
- Total Cell Count [2]: 148 and 221
- Population Apoptotic (%) [3]: 58% and 50%
- Population Fragmented Nuclei (%) [3]: 8% and 14%
- Population Healthy Nuclei (%) [3]: 75% and 65%
- Population Hoechst High Intensity Objects (%) [3]: 0%
- Population Membrane Permeable-Phenotype (%) [3]: 6% and 4%
- Population Mitochondria Different-Phenotype (%) [3]: 0%
- Population Mitotic Cells (%) [3]: 41% and 50%
- Population Normal (%) [3]: 99% and 100%
- Population Pyknosed Nuclei (%) [3]: 16% and 20%
- Population Tubulin-Different-Phenotype (%) [3]: 7% and 8%
- Total Cell Count [3]: 175 and 190
- Population Apoptotic (%) [4]: 56% and 50%
- Population Fragmented Nuclei (%) [4]: 6% and 13%
- Population Healthy Nuclei (%) [4]: 63% and 65%
- Population Hoechst High Intensity Objects (%) [4]: 0%
- Population Membrane Permeable-Phenotype (%) [4]: 2% and 6%
- Population Mitochondria Different-Phenotype (%) [4]: 1%
- Population Mitotic Cells (%) [4]: 43% and 50%
- Population Normal (%) [4]: 100% and 99%
- Population Pyknosed Nuclei (%) [4]: 30% and 21%
- Population Tubulin-Different-Phenotype (%) [4]: 6% and 8%
- Total Cell Count [4]: 152 and 221
- Population Apoptotic (%) [5]: 80% and 40%
- Population Fragmented Nuclei (%) [5]: 8% and 11%
- Population Healthy Nuclei (%) [5]: 79% and 75%
- Population Hoechst High Intensity Objects (%) [5]: 0%
- Population Membrane Permeable-Phenotype (%) [5]: 4% and 6%
- Population Mitochondria Different-Phenotype (%) [5]: 0%
- Population Mitotic Cells (%) [5]: 20% and 60%
- Population Normal (%) [5]: 99%
- Population Pyknosed Nuclei (%) [5]: 11% and 12%
- Population Tubulin-Different-Phenotype (%) [5]: 4% and 3%
- Total Cell Count [5]: 169 and 204
- Population Apoptotic (%) [6]: 90% and 59%
- Population Fragmented Nuclei (%) [6]: 8% and 11%
- Population Healthy Nuclei (%) [6]: 71% and 68%
- Population Hoechst High Intensity Objects (%) [6]: 0%
- Population Membrane Permeable-Phenotype (%) [6]: 0% and 4%
- Population Mitochondria Different-Phenotype (%) [6]: 0%
- Population Normal (%) [6]: 100%
- Population Pyknosed Nuclei (%) [6]: 19%
- Population Tubulin-Different-Phenotype (%) [6]: 3% and 7%
- Total Cell Count [6]: 151 and 212

Compound: COc1ccc(-c2cc3c(C)nc(N)nc3n([C@H]3CC[C@H](OCCO)CC3)c2=O)cn1 [PF-04691502]
- Population Apoptotic (%) [1]: 34% and 55%
- Population Fragmented Nuclei (%) [1]: 15% and 13%
- Population Healthy Nuclei (%) [1]: 73% and 71%
- Population Hoechst High Intensity Objects (%) [1]: 0%
- Population Membrane Permeable-Phenotype (%) [1]: 3%
- Population Mitochondria Different-Phenotype (%) [1]: 3% and 1%
- Population Mitotic Cells (%) [1]: 65% and 45%
- Population Normal (%) [1]: 100%
- Population Pyknosed Nuclei (%) [1]: 10% and 15%
- Population Tubulin-Different-Phenotype (%) [1]: 11% and 8%
- Total Cell Count [1]: 270 and 253
- Population Apoptotic (%) [2]: 55% and 54%
- Population Fragmented Nuclei (%) [2]: 29% and 27%
- Population Healthy Nuclei (%) [2]: 51% and 60%
- Population Hoechst High Intensity Objects (%) [2]: 1% and 0%
- Population Membrane Permeable-Phenotype (%) [2]: 5% and 9%
- Population Mitochondria Different-Phenotype (%) [2]: 3% and 1%
- Population Mitotic Cells (%) [2]: 44% and 45%
- Population Normal (%) [2]: 98% and 100%
- Population Pyknosed Nuclei (%) [2]: 18% and 11%
- Population Tubulin-Different-Phenotype (%) [2]: 26% and 18%
- Total Cell Count [2]: 185 and 202
- Population Apoptotic (%) [3]: 62% and 58%
- Population Fragmented Nuclei (%) [3]: 7% and 9%
- Population Healthy Nuclei (%) [3]: 80% and 72%
- Population Hoechst High Intensity Objects (%) [3]: 0%
- Population Membrane Permeable-Phenotype (%) [3]: 4% and 2%
- Population Mitochondria Different-Phenotype (%) [3]: 1%
- Population Mitotic Cells (%) [3]: 37% and 41%
- Population Normal (%) [3]: 99%
- Population Pyknosed Nuclei (%) [3]: 12% and 17%
- Population Tubulin-Different-Phenotype (%) [3]: 7% and 3%
- Total Cell Count [3]: 262 and 247
- Population Apoptotic (%) [4]: 59% and 65%
- Population Fragmented Nuclei (%) [4]: 20%
- Population Healthy Nuclei (%) [4]: 60% and 66%
- Population Hoechst High Intensity Objects (%) [4]: 0%
- Population Membrane Permeable-Phenotype (%) [4]: 10% and 8%
- Population Mitochondria Different-Phenotype (%) [4]: 0% and 1%
- Population Mitotic Cells (%) [4]: 40% and 34%
- Population Normal (%) [4]: 99% and 100%
- Population Pyknosed Nuclei (%) [4]: 20% and 13%
- Population Tubulin-Different-Phenotype (%) [4]: 27% and 23%
- Total Cell Count [4]: 161 and 176
- Population Apoptotic (%) [5]: 60% and 59%
- Population Fragmented Nuclei (%) [5]: 8% and 12%
- Population Healthy Nuclei (%) [5]: 80% and 72%
- Population Hoechst High Intensity Objects (%) [5]: 0%
- Population Membrane Permeable-Phenotype (%) [5]: 5%
- Population Mitochondria Different-Phenotype (%) [5]: 0%
- Population Mitotic Cells (%) [5]: 39% and 40%
- Population Normal (%) [5]: 100%
- Population Pyknosed Nuclei (%) [5]: 10% and 15%
- Population Tubulin-Different-Phenotype (%) [5]: 6% and 4%
- Total Cell Count [5]: 258 and 245
- Population Apoptotic (%) [6]: 66%
- Population Fragmented Nuclei (%) [6]: 12% and 22%
- Population Healthy Nuclei (%) [6]: 59%
- Population Hoechst High Intensity Objects (%) [6]: 0%
- Population Membrane Permeable-Phenotype (%) [6]: 7% and 4%
- Population Mitochondria Different-Phenotype (%) [6]: 1%
- Population Mitotic Cells (%) [6]: 33%
- Population Normal (%) [6]: 100%
- Population Pyknosed Nuclei (%) [6]: 27% and 17%
- Population Tubulin-Different-Phenotype (%) [6]: 32% and 19%
- Total Cell Count [6]: 140 and 170
